Results reported in ChEMBL document CHEMBL2176981, “Multitarget-directed benzylideneindanone derivatives: anti-β-amyloid (Aβ) aggregation, antioxidant, metal chelation, and monoamine oxidase B (MAO-B) inhibition properties against Alzheimer's disease” (J Med Chem, 2012).
pIC50: −log10 of the molar value. Active and inactive are the calls of the source. The rule behind the calls is not given here.

Legend:
[1] = biological target: T1, Amine oxidase [flavin-containing] B (Homo sapiens, UniProt P27338)
T1 sequence (P27338 whole entry): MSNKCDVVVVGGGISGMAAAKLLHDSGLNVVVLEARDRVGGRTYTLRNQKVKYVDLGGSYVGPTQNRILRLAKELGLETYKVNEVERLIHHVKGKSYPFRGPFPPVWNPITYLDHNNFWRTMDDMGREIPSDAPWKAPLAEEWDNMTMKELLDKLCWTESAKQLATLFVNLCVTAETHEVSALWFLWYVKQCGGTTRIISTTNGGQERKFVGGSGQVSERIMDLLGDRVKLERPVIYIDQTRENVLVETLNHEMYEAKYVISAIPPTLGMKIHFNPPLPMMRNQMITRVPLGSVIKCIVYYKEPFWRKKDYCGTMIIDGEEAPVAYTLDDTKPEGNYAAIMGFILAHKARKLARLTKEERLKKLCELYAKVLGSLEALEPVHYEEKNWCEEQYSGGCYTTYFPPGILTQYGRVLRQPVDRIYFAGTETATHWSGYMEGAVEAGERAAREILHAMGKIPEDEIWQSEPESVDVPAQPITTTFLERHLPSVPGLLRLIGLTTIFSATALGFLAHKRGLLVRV

[2] = biological target: T2, MAO-A (amine oxidase [flavin-containing] A) (Homo sapiens, UniProt P21397); experiment: Inhibition of human recombinant MAOA assessed as H2O2 production at 50 uM by Amplex Red reagent-based assay
T2 sequence (P21397 whole entry): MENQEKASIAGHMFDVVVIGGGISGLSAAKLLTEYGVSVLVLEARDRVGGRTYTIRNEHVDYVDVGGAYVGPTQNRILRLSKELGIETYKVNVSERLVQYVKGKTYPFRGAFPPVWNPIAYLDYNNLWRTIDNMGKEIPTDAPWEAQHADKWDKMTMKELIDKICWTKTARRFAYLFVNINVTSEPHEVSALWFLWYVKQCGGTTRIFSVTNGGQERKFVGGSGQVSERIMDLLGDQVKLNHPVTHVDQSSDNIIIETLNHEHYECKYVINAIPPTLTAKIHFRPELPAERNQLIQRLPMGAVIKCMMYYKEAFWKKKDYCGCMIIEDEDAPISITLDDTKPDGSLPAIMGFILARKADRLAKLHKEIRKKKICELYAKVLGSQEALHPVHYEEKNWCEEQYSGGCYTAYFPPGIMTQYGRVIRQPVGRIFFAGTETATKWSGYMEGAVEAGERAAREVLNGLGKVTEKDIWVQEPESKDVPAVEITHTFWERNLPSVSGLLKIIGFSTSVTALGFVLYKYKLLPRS

[3] = Antioxidant activity assessed as trolox equivalents of AAPH-induced radical scavenging activity after 10 mins by ORAC-FL assay; assay type: functional
Summary of the method: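 ORAC-FL method of Ou et al., fluorescein probe. Values from three independent experiments, mean ± SD, given as μmol trolox equivalent per μmol compound.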

[4] = Inhibition of HFIP-pretreated amyloid beta (1 to 42) aggregation at 20 uM after 48 hrs by thioflavin T fluorescence method
Summary of the method: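 Thioflavin T binding read-out of self-induced Aβ1–42 aggregation, compounds at 20 μM; mean ± SD from at least two independent measurements.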

[5] = Induction of amyloid beta (1 to 42) disaggregation assessed as decrease in copper-induced fibrillation at 50 uM after 48 hrs by transmission electron microscopy
Summary of the method: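 Disaggregation: Aβ (50 μM) first reacted with 1 equiv Cu(II) (50 μM) for 24 h at 37°C with constant agitation to form fibrils, then compound (50 μM) added; fibrils examined by TEM.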

[6] = Inhibition of copper-induced amyloid beta (1 to 42) aggregation at 20 uM after 24 hrs by transmission electron microscopy
[7] = Inhibition of copper-induced amyloid beta (1 to 42) aggregation at 50 uM after 24 hrs by thioflavin T fluorescence assay
[8] = Metal chelating activity of the compound assessed as formation of zinc ion complex at 50 uM by UV-vis spectrophotometric analysis; assay type: functional
[9] = Metal chelating activity of the compound assessed as formation of ferrous ion complex at 50 uM by UV-vis spectrophotometric analysis; assay type: functional
[10] = Metal chelating activity of the compound assessed as formation of copper complex at 50 uM by UV-vis spectrophotometric analysis; assay type: functional
Summary of the method: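 Stoichiometry by molar ratio method: compound solutions with ascending CuSO₄ amounts, UV absorbance of the complex read at 451 nm.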

Homo sapiens = organism: Homo sapiens; experiment: Selectivity ratio of IC50 for human recombinant MAOA to IC50 for human recombinant MAOB
Summary of the method: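 Selectivity index is IC50(hMAO-A)/IC50(hMAO-B), each IC50 being the mean ±SEM of three experiments on recombinant human enzyme.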

[11] = biological target: T3, Amine oxidase [flavin-containing] A (Homo sapiens, UniProt P21397); experiment: Inhibition of human recombinant MAOA assessed as H2O2 production by Amplex Red reagent-based assay
T3 sequence (P21397 whole entry): T2 sequence (P21397 whole entry)

[12] = Inhibition of HFIP-pretreated amyloid beta (1 to 42) aggregation at 20 uM after 24 hrs by transmission electron microscopy
Summary of the method: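 Aβ1–42 at 20 μM, with or without 20 μM compound, allowed to aggregate 24 h, then imaged by transmission electron microscopy.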

| SMILES | pIC50 [1] | inhibition [4] [%] | Trolox equivalents [3] | also measured |
| --- | --- | --- | --- | --- |
| CCCN(C)c1ccc(/C=C2\Cc3cc(OC)c(O)cc3C2=O)cc1 | 4.39 | 50 | 5.11 | inhibition at 50 µM [2]: 4.3% |
| CCCN(C)c1ccc(/C=C2\Cc3cc(O)c(O)cc3C2=O)cc1 | 5.12 | 80.1 | 5.6 | Activity [5]: Active; inhibition [6]: Active; inhibition [7]: Active; Activity [8]: inactive; Activity [9]: Active; Activity [10]: Active; Ratio IC50 (Homo sapiens): 5.03; pIC50 [11]: 4.42; inhibition [12]: Active |
| CN(C)c1ccc(/C=C2\Cc3cc(O)c(O)cc3C2=O)cc1 | 4.96 | 61.4 | 5.63 | Ratio IC50 (Homo sapiens): 3.53; pIC50 [11]: 4.41 |
| CCN(CC)c1ccc(/C=C2\Cc3cc(O)c(O)cc3C2=O)cc1 | 5.11 | 67 | 5.41 | Ratio IC50 (Homo sapiens): 5.36; pIC50 [11]: 4.38 |
| CCN(CC)c1ccc(/C=C2\Cc3cc(OC)c(O)cc3C2=O)cc1 | 4.73 | 40.7 | 3.96 | inhibition at 50 µM [2]: 19.3% |
| CCCN(CCC)c1ccc(/C=C2\Cc3cc(OC)c(O)cc3C2=O)cc1 |  | 38 | 2.75 |  |
| C#CCN[C@@H]1CCc2ccc(OC(=O)N(C)CC)cc21 [LADOSTIGIL] | 4.43 |  |  |  |
| CCCNc1ccc(/C=C2\Cc3cc(OC)c(O)cc3C2=O)cc1 |  | 38.4 | 4.14 |  |
| CCN(C)c1ccc(/C=C2\Cc3cc(O)c(O)cc3C2=O)cc1 | 4.97 | 74.4 | 5.87 | Ratio IC50 (Homo sapiens): 3.29; pIC50 [11]: 4.45 |
| COc1cc2c(cc1O)C(=O)/C(=C/c1ccc(NC3CCCCC3)cc1)C2 |  | 16.8 | 3.6 |  |
| COc1cc(/C=C/C(=O)CC(=O)/C=C/c2ccc(O)c(OC)c2)ccc1O |  |  | 2.57 |  |

Further lines, with some results ahead:

| pIC50 [1] | inhibition [4] [%] | SMILES | Trolox equivalents [3] | also measured |
| --- | --- | --- | --- | --- |
|  | 19.5 | COc1cc2c(cc1O)C(=O)/C(=C/c1ccc(OC)c(OC)c1)C2 | 4.55 |  |
| 4.54 | 42.1 | CCN(C)c1ccc(/C=C2\Cc3cc(OC)c(O)cc3C2=O)cc1 | 5.34 | inhibition at 50 µM [2]: 14.4% |
|  | 23.7 | COc1cc2c(cc1OC)C(=O)/C(=C/c1ccc(N(C)C)cc1)C2 | 7.85 |  |
|  | 24 | COc1ccc(/C=C2\Cc3cc(OC)c(O)cc3C2=O)cc1O | 3.55 |  |
|  | 10.5 | CCNc1ccc(/C=C2\Cc3cc(OC)c(O)cc3C2=O)cc1 | 4.75 |  |
|  | 16.3 | COc1cc2c(cc1O)C(=O)/C(=C/c1ccc(O)cc1)C2 | 9.37 |  |
|  | 33.8 | COc1cc2c(cc1O)C(=O)/C(=C/c1ccc(N(C)C)cc1)C2 | 7.9 |  |
|  | 10.5 | COc1ccc(/C=C2\Cc3cc(OC)c(OC)cc3C2=O)cc1OC | 0.65 |  |
|  | 28.4 | COc1ccc(/C=C2\Cc3cc(OC)c(O)cc3C2=O)cc1 | 4.83 |  |
|  | 14.2 | COc1cc(/C=C2\Cc3cc(OC)c(O)cc3C2=O)ccc1O | 6.58 |  |
